A short description of data set [1]: Apparent permeability across apical to basolateral side in MDCK cells at 10 uM by LC-MS/MS analysis. The class given is ADME, cell-based, Canis lupus familiaris. Particulars: dog. The essentials:
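Apparent permeability, Papp A-B, measured across MDCK cell monolayers. Mean of at least two runs.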

Data set [2] is described as follows: Volume of distribution at steady state in NCR nude mouse at 5 mg/kg, iv. The note with it: in vivo, read-out: Vdss. Type of data set: ADME, organism-based. The arrangement: dose 5 mg/kg, route intravenous. Summed up:
(§1)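 Female NCR nude mice given a single 5 mg/kg IV or oral dose as a solution in 35:10:15:40 PEG400:EtOH:PG:H2O. Plasma concentration-time profiles were used to derive Cmax, Tmax, Vss, CL, half-life and bioavailability.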

Data set [3] in a line: Cmax in NCR nude mouse at 5 mg/kg, po. The class given is ADME, organism-based. The arrangement: dose 5 mg/kg, route oral. Particulars: in vivo. The essentials: as §1
Data set [4] can be described thus: Oral bioavailability in NCR nude mouse at 5 mg/kg. Particulars: in vivo. The class given is ADME, organism-based. Summed up:
as §1

A short description of data set [5]: Tmax in NCR nude mouse at 5 mg/kg, po. Type of data set: ADME, organism-based. The arrangement: dose 5 mg/kg, route oral. The note with it: in vivo. Summed up:
as §1

For orientation: Papp A→B means the apparent permeability from the apical to the basolateral side of a cell layer. For the compound `CC(C)n1cc(S(=O)(=O)c2ccc(CNC(=O)N3Cc4ccncc4C3)cc2)cn1`, the Papp A→B at 10 µM in data set [1] was found to be 4.1 ×10⁻⁶ cm/s.

`O=C(NCc1ccc(S(=O)(=O)C2CCN(C3CCOCC3)CC2)cc1)N1Cc2ccncc2C1`: the Papp A→B at 10 µM in data set [1] came to 0.1 ×10⁻⁶ cm/s.

With `O=C(NCc1ccc(S(=O)(=O)C2CCN(C3COC3)CC2)cc1)N1Cc2ccncc2C1`, in data set [1], the apical-to-basolateral permeability (Papp A→B) at 10 µM stood at 0.1 ×10⁻⁶ cm/s.

Consider `O=C(NCc1ccc(S(=O)(=O)c2ccccc2)cc1)N1Cc2ccncc2C1`, for which the apical-to-basolateral permeability (Papp A→B) at 10 µM in data set [1] is 8.3 ×10⁻⁶ cm/s.

With `Nc1ccc(S(=O)(=O)c2ccc(CNC(=O)N3Cc4ccncc4C3)cc2)cn1`, the apparent permeability from apical to basolateral (Papp A→B) at 10 µM in data set [1] amounted to 0.5 ×10⁻⁶ cm/s.

What is called Cmax is the maximum level reached in the sampled fluid or tissue. As usually defined, the bioavailability is dose-corrected exposure relative to a reference, in per cent. Low readings indicate little systemic uptake, high ones much systemic uptake. What is called Tmax is the time from dosing to the highest level. Turning to `Cc1ccc(S(=O)(=O)c2ccc(CNC(=O)N3Cc4ccncc4C3)cc2)cn1`, the Vd in data set [2] came to 2.04 L/kg. For the same compound, the concentration in data set [3] peaked (Cmax) at 330 nM. Also, in data set [4], the bioavailability is 20.3%. The time to peak (Tmax) in data set [5] is 15 min. The Papp A→B at 10 µM in data set [1] was 2.5 ×10⁻⁶ cm/s.
